Source: article PMC9301648 (ACS Omega, 2022)

Key:
[1] = system: human coronavirus (HCoV) 229E; test: cytopathic effect; format: cell-based; conditions: for inhibition at 25 µM: unidentified human coronavirus, MRC5, read-out: normalized inhibition % (25 μM); for inhibition of HCoV 229E in words: 25 μM, MRC5 cells
Summary of the method: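 MRC5 cells were seeded at 20,000 cells/well and grown overnight at 37 °C, 5% CO₂. Test compound diluted in assay medium was added, then HCoV 229E diluted in assay medium; final DMSO 0.5%. CPE was read by CellTiter Glo. Protection at each concentration was normalized to virus-only control. Screen at 25 μM; EC50 from full dose–response by four-parameter variable-slope nonlinear regression.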

[2] = cytotoxicity toward MRC5 cells, same conditions without virus infection; format: cell-based; conditions: human
Summary of the method: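 Run in parallel with the antiviral CPE assay under identical conditions without virus infection. MRC5 cells were seeded at 20,000 cells/well and cultured overnight at 37 °C, 5% CO₂. Test compound diluted in assay medium was added; final DMSO 0.5%. Viability was read by CellTiter Glo. Single-point at 25 μM; CC50 by four-parameter log(inhibitor) vs response variable-slope regression.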

| SMILES | inhibition at 25 µM [1] [%] | cytotoxicity at 3 days, 25 µM [2] [%] | CC50 at 3 days [2] [µM] | inhibition of HCoV 229E in words [1] |
| --- | --- | --- | --- | --- |
| CC(=O)OC[C@@]1(C)[C@H]2CC[C@@H]3CN(CCC(C)C)[C@@H](C4=CCOC4=O)C[C@H]3[C@]2(C)CC[C@H]1OC(C)=O [4v, ((2R,4aS,6aS,7R,8R,10aS,10bR)-8-Acetoxy-3-isopentyl-7,10a-dimethyl-2-(2-oxo-2,5-dihydrofuran-3-yl)tetradecahydrobenzo[f]isoquinolin-7-yl)methyl Acetate] | 102 | 3.2 |  |  |
| CC(=O)OC[C@@]1(C)[C@H]2CC[C@@H]3CN(Cc4cccc(Cl)c4)[C@@H](C4=CCOC4=O)C[C@H]3[C@]2(C)CC[C@H]1OC(C)=O [4m, ((2R,4aS,6aS,7R,8R,10aS,10bR)-8-Acetoxy-3-(3-chlorobenzyl)-7,10a-dimethyl-2-(2-oxo-2,5-dihydrofuran-3-yl)tetradecahydrobenzo[f]isoquinolin-7-yl)methyl Acetate] | 130 | -13.2 | > 100 |  |
| CC(=O)OC[C@@]1(C)[C@H]2CC[C@@H]3CN(Cc4ccc(Br)cc4)[C@@H](C4=CCOC4=O)C[C@H]3[C@]2(C)CC[C@H]1OC(C)=O [4d, ((2R,4aS,6aS,7R,8R,10aS,10bR)-8-Acetoxy-3-(4-bromobenzyl)-7,10a-dimethyl-2-(2-oxo-2,5-dihydrofuran-3-yl)tetradecahydrobenzo[f]isoquinolin-7-yl)methyl Acetate] | 110 | -3 |  |  |
| CC(=O)OC[C@@]1(C)[C@H]2CC[C@@H]3CN(Cc4cccc5ccccc45)[C@@H](C4=CCOC4=O)C[C@H]3[C@]2(C)CC[C@H]1OC(C)=O [4q, ((2R,4aS,6aS,7R,8R,10aS,10bR)-8-Acetoxy-7,10a-dimethyl-3-(naphthalen-1-ylmethyl)-2-(2-oxo-2,5-dihydrofuran-3-yl)tetradecahydrobenzo[f]isoquinolin-7-yl)methyl Acetate] | 121 | -14.7 |  |  |
| CC(=O)OC[C@@]1(C)[C@H]2CC[C@@H]3CN(Cc4ccc(C(F)(F)F)cc4)[C@@H](C4=CCOC4=O)C[C@H]3[C@]2(C)CC[C@H]1OC(C)=O [4h, ((2R,4aS,6aS,7R,8R,10aS,10bR)-8-Acetoxy-7,10a-dimethyl-2-(2-oxo-2,5-dihydrofuran-3-yl)-3-(4-(trifluoromethyl)benzyl)tetradecahydrobenzo[f]isoquinolin-7-yl)methyl Acetate] | 119 | -5.4 |  |  |
| C=C1CC[C@@H]2[C@](C)(CO)[C@H](O)CC[C@@]2(C)[C@@H]1C/C=C1/C(=O)OC[C@H]1O [andrographolide 1, andrographolide, reference compound] | 34.8 | 23.6 |  |  |
| CC(=O)OC[C@@]1(C)[C@H]2CC[C@@H]3CN(C4CCCC4)[C@@H](C4=CCOC4=O)C[C@H]3[C@]2(C)CC[C@H]1OC(C)=O [4w, ((2R,4aS,6aS,7R,8R,10aS,10bR)-8-Acetoxy-3-cyclopentyl-7,10a-dimethyl-2-(2-oxo-2,5-dihydrofuran-3-yl)tetradecahydrobenzo[f]isoquinolin-7-yl)methyl Acetate] | 11.3 | -4.5 |  |  |
| CC(=O)OC[C@@]1(C)[C@H]2CC[C@@H]3CN(Cc4ccc(F)c(Cl)c4)[C@@H](C4=CCOC4=O)C[C@H]3[C@]2(C)CC[C@H]1OC(C)=O [4n, ((2R,4aS,6aS,7R,8R,10aS,10bR)-8-Acetoxy-3-(3-chloro-4-fluorobenzyl)-7,10a-dimethyl-2-(2-oxo-2,5-dihydrofuran-3-yl)tetradecahydrobenzo[f]isoquinolin-7-yl)methyl Acetate] | 102 | -4.9 |  |  |
| C[C@]1(CO)[C@H]2CC[C@@H]3CN(Cc4ccccc4)[C@@H](C4=CCOC4=O)C[C@H]3[C@]2(C)CC[C@H]1O [11a, 3-((2R,4aS,6aS,7R,8R,10aS,10bR)-3-Benzyl-8-hydroxy-7-(hydroxymethyl)-7,10a-dimethyltetradecahydrobenzo[f]isoquinolin-2-yl)furan-2(5H)-one] | 39.7 | -4.8 |  |  |
| CC(=O)OC[C@@]1(C)[C@H]2CC[C@@H]3CN(Cc4ccc(O)cc4)[C@@H](C4=CCOC4=O)C[C@H]3[C@]2(C)CC[C@H]1OC(C)=O [4j, ((2R,4aS,6aS,7R,8R,10aS,10bR)-8-Acetoxy-3-(4-hydroxybenzyl)-7,10a-dimethyl-2-(2-oxo-2,5-dihydrofuran-3-yl)tetradecahydrobenzo[f]isoquinolin-7-yl)methyl Acetate] | 55.6 | -5.2 |  |  |
| CCCN1C[C@H]2CC[C@@H]3[C@](C)(COC(C)=O)[C@H](OC(C)=O)CC[C@@]3(C)[C@@H]2C[C@@H]1C1=CCOC1=O [4r, ((2R,4aS,6aS,7R,8R,10aS,10bR)-8-Acetoxy-7,10a-dimethyl-2-(2-oxo-2,5-dihydrofuran-3-yl)-3-propyltetradecahydrobenzo[f]isoquinolin-7-yl)methyl Acetate] | 51.4 | -5.6 |  |  |
| Cc1ccc(CN2C[C@H]3CC[C@@H]4[C@]5(C)COC(C)(C)O[C@@H]5CC[C@@]4(C)[C@@H]3C[C@@H]2C2=CCOC2=O)cc1 [9f, 3-((4aR,4bS,6aS,9R,10aR,10bS,12aR)-2,2,4a,10b-Tetramethyl-8-(4-methylbenzyl)tetradecahydro-4H-[1,3]dioxino[5′,4′:3,4]benzo[1,2-f]isoquinolin-9-yl)furan-2(5H)-one] | 100 | -1.6 | > 100 | good inhibition |
| CC1(C)OC[C@@]2(C)[C@H]3CC[C@@H]4CN(Cc5ccc(C(C)(C)C)cc5)[C@@H](C5=CCOC5=O)C[C@H]4[C@]3(C)CC[C@H]2O1 [9g, 3-((4aR,4bS,6aS,9R,10aR,10bS,12aR)-8-(4-(tert-Butyl)benzyl)-2,2,4a,10b-tetramethyltetradecahydro-4H-[1,3]dioxino[5′,4′:3,4]benzo[1,2-f]isoquinolin-9-yl)furan-2(5H)-one] | 103 | -0.2 |  |  |
| C[C@@]12COCO[C@@H]1CC[C@]1(C)[C@@H]2CC[C@@H]2CN(Cc3cccs3)[C@@H](C3=CCOC3=O)C[C@H]21 [10d, 3-((4aR,4bS,6aS,9R,10aR,10bS,12aR)-4a,10b-Dimethyl-8-(thiophen-2-ylmethyl)tetradecahydro-4H-[1,3]dioxino[5′,4′:3,4]benzo[1,2-f]isoquinolin-9-yl)furan-2(5H)-one] | 58.6 | -13.4 |  |  |
| CC(=O)OC[C@@]1(C)[C@H]2CC[C@@H]3CN(C4CCCCCC4)[C@@H](C4=CCOC4=O)C[C@H]3[C@]2(C)CC[C@H]1OC(C)=O [4y, ((2R,4aS,6aS,7R,8R,10aS,10bR)-8-Acetoxy-3-cycloheptyl-7,10a-dimethyl-2-(2-oxo-2,5-dihydrofuran-3-yl)tetradecahydrobenzo[f]isoquinolin-7-yl)methyl Acetate] | 135 | -18.2 | > 100 |  |
| CC(=O)OC[C@@]1(C)[C@H]2CC[C@@H]3CN(Cc4ccccc4)[C@@H](C4=CCOC4=O)C[C@H]3[C@]2(C)CC[C@H]1OC(C)=O [4a, ((2R,4aS,6aS,7R,8R,10aS,10bR)-8-Acetoxy-3-benzyl-7,10a-dimethyl-2-(2-oxo-2,5-dihydrofuran-3-yl)tetradecahydrobenzo[f]isoquinolin-7-yl)methyl Acetate] | 66.8 | 15.5 |  |  |
| CC(=O)OC[C@@]1(C)[C@H]2CC[C@@H]3CN(Cc4ccccc4F)[C@@H](C4=CCOC4=O)C[C@H]3[C@]2(C)CC[C@H]1OC(C)=O [4l, ((2R,4aS,6aS,7R,8R,10aS,10bR)-8-Acetoxy-3-(2-fluorobenzyl)-7,10a-dimethyl-2-(2-oxo-2,5-dihydrofuran-3-yl)tetradecahydrobenzo[f]isoquinolin-7-yl)methyl Acetate] | 148 | -19.5 | > 100 |  |
| CC(=O)OC[C@@]1(C)[C@H]2CC[C@@H]3CN(Cc4cccs4)[C@@H](C4=CCOC4=O)C[C@H]3[C@]2(C)CC[C@H]1OC(C)=O [4p, ((2R,4aS,6aS,7R,8R,10aS,10bR)-8-Acetoxy-7,10a-dimethyl-2-(2-oxo-2,5-dihydrofuran-3-yl)-3-(thiophen-2-ylmethyl)tetradecahydrobenzo[f]isoquinolin-7-yl)methyl Acetate] | 26.9 | 4.2 |  | weak inhibition effect |
| CC(=O)OC[C@@]1(C)[C@H]2CC[C@@H]3CN(Cc4ccco4)[C@@H](C4=CCOC4=O)C[C@H]3[C@]2(C)CC[C@H]1OC(C)=O [4o, ((2R,4aS,6aS,7R,8R,10aS,10bR)-8-Acetoxy-3-(furan-2-ylmethyl)-7,10a-dimethyl-2-(2-oxo-2,5-dihydrofuran-3-yl)tetradecahydrobenzo[f]isoquinolin-7-yl)methyl Acetate] | 58.4 | -4.5 |  | weak inhibition effect |
| CC1(C)OC[C@@]2(C)[C@H]3CC[C@@H]4CN(Cc5ccc([N+](=O)[O-])cc5)[C@@H](C5=CCOC5=O)C[C@H]4[C@]3(C)CC[C@H]2O1 [9h, 3-((4aR,4bS,6aS,9R,10aR,10bS,12aR)-2,2,4a,10b-Tetramethyl-8-(4-nitrobenzyl)tetradecahydro-4H-[1,3]dioxino[5′,4′:3,4]benzo[1,2-f]isoquinolin-9-yl)furan-2(5H)-one] | 102 | -4.7 |  |  |
